STAT3 inh: IL-6 driven STAT3 reporter inhibitors, primary screen, U3A cells, luciferase, luminescence, MLSCN library; IL-6 STAT3-luciferase reporter; host cell line lacks STAT1; inhibition, % at 5.5 µM; 0.89% of 190,000 active; AID 862, 2007;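 active means inhibition above the mean inhibition across all screened compounds plus 3 SD, cut at about 44% in these data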;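 further: 0% = DMSO only wells and 100% = 100 µM nifuroxazide control wells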
STAT3 act-1: IL-6 driven STAT3 reporter potentiators, primary screen, U3A cells, luciferase, luminescence, MLSCN library; IL-6 STAT3-luciferase reporter; 100% = signal with IL-6 EC80 alone; activation (% of control), % at 5.6 µM; 0.91% of 190,000 active; AID 871, 2007;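 active means activation above the screen-wide mean of compound activation plus 3 SD, cut at about 130% in these data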;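 further: 0% = background luminescence of wells with medium and substrate only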
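Assay system – human STAT1-deficient U3A cells with stable STAT3-luciferase reporter · Also added – IL-6 (33 ng/mL) · Schedule – compound 1 h, then IL-6 6 h at 37 °C · Technique – reporter luminescence signal · Evaluation – % activation versus median of IL-6-stimulated wells · Benchmarks – IL-6-only wells as 100% reference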
C8 TRAIL sens: viability loss with TRAIL in NB7+C8 cells, primary screen, TRAIL sensitizer project, cell-based, ATPlite luminescence | inhibition (viability loss, TRAIL sensitization), % at 10 µM | 1% of 360,000 active;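 active means compounds causing at least 50% loss of cell viability in the single-dose screen, relative to plate controls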
STAT1 blocker: STAT1 signaling inhibitors, primary screen, cell-based, HTS, luciferase reporter; NIH 3T3 STAT1-luciferase reporter, IFN-gamma, luminescence; inhibition, % at 5.5 µM; 0.35% of 200,000 active; AID 920, 2007;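 active means inhibition above a set limit, the mean inhibition across all tested compounds plus 3 SD, cut at about 34% in these data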;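 further: 0% = IFN-gamma with DMSO and 100% = IFN-gamma with 300 µM nifuroxazide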
PPC-1+TRAIL kill: compounds killing PPC-1 cancer cells with TRAIL present, primary screen, TRAIL potentiator project, ATPLite luminescence, uHTS; PPC-1 cells + TRAIL, ATPLite viability luminescence; cell killing (% activity), % at 4 µM or 5 µM; 0.41% of 220,000 active;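 active means cell killing above 50% in the first pass at 4 µM, then a duplicate retest at 5 µM averaging 50% or more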;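 further: plate controls were cells with TRAIL plus DMSO for no effect and medium-only wells lacking cells for full effect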
STAT3 act-2: STAT3 reporter potentiators, retest of hits, confirmation, U3A cells, luciferase, luminescence; IL-6 potentiation; U3A cells lack STAT1; 100 means same as IL-6 alone; shares compounds with STAT3 act-1; 64% of 1,200 active; potentiation (% of control), % at 5.7 µM;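 active means percent activation of the STAT3 luciferase reporter above a set limit taken from the earlier primary screen, cut at about 130% in these data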;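 further: 0% = background signal of medium plus substrate and 100% = median of IL-6 with DMSO wells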
NFkB act 2: NF-kB reporter activators in human cells, counter-screen for STAT3 activator project; shares compounds with STAT3 act-1; NF-kappaB reporter activation; activation (% of control), % at 5.7 µM; 11% of 1,200 active; in the data active means activation above about 120%;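 further: reporter induced by TNF-alpha stimulation; 100% = median of stimulated DMSO wells and 0% = no signal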
STAT1 act: STAT1 reporter activators, IFN-gamma induced, counter-screen for STAT3 activator project, cell-based, NIH 3T3, luciferase luminescence; shares compounds with STAT3 act-1; NIH 3T3 STAT1-luciferase reporter; activation (% of control), % at 5.7 µM; 13% of 1,200 active; AID 1318, 2008;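 active means activation above the solvent-only control well mean plus 3 SD, set per screening run, cut at about 120% in these data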;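 further: 100% = IFN-gamma with DMSO median signal so 100% means no change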
* marks the source's active call; other numbers are inactive results; x = no result shown. Rows were chosen to be rich in hits. Some 1.8% of all compounds tested hit in one or more screens of this group.

SMILES | STAT3 inh | STAT3 act-1 | C8 TRAIL sens | STAT1 blocker | PPC-1+TRAIL kill | STAT3 act-2 | NFkB act 2 | STAT1 act
c1ccc(OCc2nc3ccccc3[nH]2)cc1 | 11.1 | 93.8 | 14.3 | -31.5 | 23.6 | x | x | x
O=C(CSc1nc2ccccc2o1)N1CCOCC1 | x | x | 0.3 | x | x | x | x | x
CN1N=C(N)c2cn(C3OC(COP(=O)(O)O)C(O)C3O)c3ncnc1c23 (stereo not given) | x | x | 2.3 | x | x | x | x | x
O=C(c1ccc(F)cc1)N1CCN2C(=O)c3ccccc3C12c1ccc(Cl)cc1 (stereo not given) | -96.7 | 203.8* | 2.9 | 26.8 | 15.5 | 146.3* | 115.5 | 97.0
COc1ccccc1-c1nnc2n1N=C(c1ccc(O)c(O)c1)CS2 | -38.1 | 136.1* | -13.0 | 2.7 | -14.3 | 126.8 | 160.2* | 125.2*
Cc1cccc(-c2cnc(C(O)Cc3ccccc3)[nH]2)c1 (stereo not given) | x | x | -2.6 | x | x | x | x | x
Cc1ccccc1S(=O)(=O)Nc1nc2ccccc2nc1N1CCc2ccccc2C1 | -37.9 | 136.4* | 5.6 | 0.5 | 39.3 | 134.7* | 118.8 | 113.7
Brc1ccccc1C1=Nn2c(nnc2-c2ccccc2)SC1 | -38.0 | 136.7* | -6.3 | 4.8 | -3.9 | 140.3* | 100.5 | 91.5
O=C(NC(=S)Nc1nc2c(ccc3ccccc32)s1)c1cccs1 | -47.0 | 139.7* | 7.8 | 0.1 | -0.2 | 142.1* | 99.6 | 80.1
COc1cccc(/C=C2/CCC(CN(C)C)C2=O)c1 (stereo not given) | x | x | 8.7 | x | x | x | x | x
COc1ccc(C(=O)Nc2ccccc2C(=O)N2CCCCCC2)cc1 | x | x | 18.5 | x | x | x | x | x
CC12CCC(=O)N1C(C(=O)NCc1ccccc1F)CS2 (stereo not given) | x | x | -2.5 | x | x | x | x | x
CCCCSc1nc(N)nc2c1ncn2C1OC(CO)C(O)C1O (stereo not given) | x | x | 5.0 | x | x | x | x | x
CC(=O)NC(CCS(C)(=O)=O)C(=O)N1CCc2ccccc21 (stereo not given) | -41.1 | 137.5* | -43.7 | -6.0 | 19.0 | 115.7 | 102.0 | 99.6
C=CCSc1nnc(-c2cc3c(s2)-c2ccccc2CC3)o1 | -55.2 | 150.7* | -3.1 | -14.8 | 27.2 | 145.2* | 109.3 | 116.2
COc1cccc(-c2cc(=O)c3cc(NC(=O)c4ccc(N(C)C)cc4)ccc3[nH]2)c1 | -49.4 | 138.9* | x | -3.0 | 39.3 | 112.4 | 160.9* | 105.9
O=C(Nc1cccc(-c2nc3ccccc3s2)c1)c1ccc2c(c1)OCO2 | 5.9 | 101.5 | 8.0 | 6.2 | 24.5 | x | x | x
CCN(CC)CCCC(C)NC(=O)c1cccc(S(=O)(=O)N2CCc3ccccc32)c1 (stereo not given) | -42.9 | 139.7* | 4.8 | -0.5 | 14.6 | 147.6* | 101.9 | 100.1
CCC1=NN=C(c2ccc(F)cc2)C(c2c[nH]c3ccccc23)N1O (stereo not given) | -70.6 | 162.9* | 0.6 | -0.9 | 7.8 | 158.9* | 104.4 | 112.4
Cc1ccc(-n2nc3cc(C)c(N)cc3n2)cc1 | 27.8 | 78.3 | 12.2 | -7.4 | 2.1 | x | x | x
O=C(COC(=O)/C=C/c1ccccc1[N+](=O)[O-])Nc1ccc(S(=O)(=O)N2CCOCC2)cc1 | x | x | 6.6 | x | x | x | x | x
Oc1ccccc1C1CC(c2cccs2)=NC(c2ccc(Cl)cc2)N1 (stereo not given) | -44.7 | 140.4* | 36.0 | 33.1 | 16.0 | 139.3* | 107.8 | 91.1
CC(=O)Nc1cccc(NC(=O)CSc2ccc(-c3cccnc3)nn2)c1 | -51.1 | 140.4* | -8.5 | -5.3 | -4.4 | 114.5 | 98.5 | 106.0
O=C(Nc1ccc(Cl)cn1)c1cc2ccccc2o1 | 5.7 | 98.7 | 42.0 | -27.2 | 21.9 | x | x | x
O=C(CCC(=O)Nc1ccccc1Cl)NN=C1CCCC1 | x | x | -4.4 | x | x | x | x | x
SMILES | STAT3 inh | STAT3 act-1 | C8 TRAIL sens | STAT1 blocker | PPC-1+TRAIL kill | STAT3 act-2 | NFkB act 2 | STAT1 act
COc1ccccc1OCCCN1C(=O)C(=O)c2cccc(C)c21 | -41.4 | 137.6* | 7.1 | 6.8 | x | 131.7 | 103.8 | 97.4
CCN(CC(=O)Nc1c(F)cccc1F)C(=O)C1CCCO1 (stereo not given) | x | x | -10.2 | x | x | x | x | x
COc1ccc(NC(=O)c2sc(SC)nc2N)cc1 | -34.9 | 136.2* | 16.4 | -24.8 | 4.5 | 162.2* | 126.8* | 150.1*
CCn1c(N2CCN(CC(=O)c3c[nH]c4ccccc34)CC2)nc2c1c(=O)[nH]c(=O)n2C | -46.8 | 142.1* | 3.2 | 8.1 | 9.1 | 136.8* | 109.7 | 97.7
CCSc1nc2c(c(=O)n1CC)SC(C)C2 (stereo not given) | 3.6 | 102.5 | -11.5 | 6.9 | 14.1 | x | x | x
CCCNC(=O)Cn1c2ccccc2c2nc(=O)cc(C)n21 | -71.0 | 169.9* | -6.2 | 5.0 | 23.8 | 158.3* | 101.5 | 94.0
C/C(=N\NC(=O)c1ccc(Cl)cc1)c1cccc(NC(=O)c2cccnc2)c1 | 3.2 | 98.4 | 41.3 | -3.8 | 29.6 | x | x | x
CCCc1cc(C(=O)OCC(=O)NCCc2ccccc2)sc1C | x | x | -1.9 | x | x | x | x | x
Cn1nc(-c2ccc(Cl)cc2)c2cc(C(=O)NCCCN3CCOCC3)sc21 | -62.8 | 155.4* | 15.7 | -1.5 | 23.5 | 133.6* | 109.0 | 96.4
CCc1cc(=O)oc2cc(C)cc(OC(C)C(=O)NCCCN3CCCC3=O)c12 (stereo not given) | x | x | -12.8 | x | x | x | x | x
O=C(c1ccccc1)N1CCN2C(=O)c3ccccc3C12c1ccc(Cl)cc1 (stereo not given) | -375.8 | 417.8* | -5.4 | 26.9 | 15.6 | 282.6* | 112.0 | 75.0
Cc1ccc(C(=O)NCCN2CCC(n3c(=O)[nH]c4ccccc43)CC2)cc1 | x | x | 1.1 | x | x | x | x | x
Cc1ccc(NC(=O)C(C)Sc2nnc3n2CCCCC3)cc1S(=O)(=O)N1CCOCC1 (stereo not given) | x | x | 5.4 | x | x | x | x | x
O=C(N/N=C\c1ccc(-c2ccccc2[N+](=O)[O-])o1)C1COc2cc3ccccc3cc2O1 (stereo not given) | -1.3 | 110.0 | 5.9 | 12.9 | 10.1 | x | x | x
O=C(c1ccoc1)N1CCN(c2cc(-c3cccc(F)c3)nc3cc(-c4cccc(Cl)c4)nn23)CC1 | x | x | 32.7 | x | x | x | x | x
Cc1cc(NC(=O)NC(=O)c2ccccc2NC(=O)C(C)N)ccc1Oc1ncc(Br)cn1 (stereo not given) | x | x | -1.9 | x | x | x | x | x
CCCCN(CC)CCNC(=O)c1cc2c(-c3ccc(Cl)cc3)nn(C)c2s1 | x | x | 21.1 | x | x | x | x | x
Cc1ccccc1C(=O)N[C@H](C(=O)OCC(=O)NC1CC1)C(C)C | x | x | 12.3 | x | x | x | x | x
O=C1CN(C(=O)c2ccc(Br)o2)C(c2ccccc2)c2cc(Br)ccc2N1 (stereo not given) | -46.9 | 142.4* | 16.7 | 1.4 | 19.0 | 138.7* | 100.4 | 111.3
